Measured values gathered from unrelated publications.
Compare with care: the assays were run in different laboratories.
Observed: cell growth or viability

Compound	cell line	assay	conditions	measurement	value
c1cnc2c(c1)ccc1cccnc12	HEK-293T	MTT	12.5 µg/mL, 24 h	viability	> 80%
O=c1c2c([nH]c3cc(Oc4ccc(OC(F)(F)F)cc4)ccc13)CCCC2	HepG2	MTT	48 h	IC50	> 50 µM
OCc1ccc(-c2nn(Cc3ccccc3)c3ccccc23)o1	HepG2	ATP luminescence		IC50	7.14 µM
Cc1ccc(N(C)c2ccc(NC(=O)CN(C)c3ccccc3N3CCCC3=O)cc2)nc1	HepG2	ATP luminescence	48 h	CC50	> 40 µM
NS(=O)(=O)c1ccc(-c2ccc(Nc3ccc(Cl)cc3)cc2)cc1	HEK-293T	MTT	100 µM	viability	76%
NS(=O)(=O)OC[C@H]1C[C@@H](Nc2ccnc3cc(-c4cccc(SC(F)(F)F)c4)nn23)[C@H](O)[C@@H]1O	HEK-293T	ATP luminescence	24 h	EC50	0.296 µM
NS(=O)(=O)c1ccc(-c2ccc(Nc3ccncc3)cc2)cc1	HEK-293T	MTT	100 µM	viability	69%
CCN(c1ccc(C)cc1)c1ccc(NC(=O)CN(C)c2ccccc2N2CCCC2=O)cn1	HepG2	ATP luminescence	48 h	CC50	> 40 µM
